The test system of series [1] is HCT-116. Nature of the series: Induction of apoptotic cell death in human HCT116 cells assessed as change in nuclear morphology at 0.2 to 0.5 uM after 12 hrs by Hoechst 33258 staining based fluorescence microscopy analysis. In kind it is functional. A digest of the protocol:
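Nuclear morphology was examined by Hoechst 33258 staining in HCT-116 cells after treatment at 0.2 or 0.5 μM.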

Series [2] addresses T1, Bromodomain-containing protein 4 (Homo sapiens, UniProt O60885). The series can be described thus: Inhibition of GST-tagged BRD4 bromodomain (unknown origin) using biotinylated histone H4KAc peptide (1 to 21 residues) as substrate by HTRF assay.
The test system of series [3] is DLD-1. The series can be described thus: Antiproliferative activity against human DLD1 cells assessed as reduction in cell viability measured after 24 to 48 hrs by MTT assay. In kind it is functional, cell-based.
Series [4] deals with HCT-116. Nature of the series: Induction of apoptosis in human HCT116 cells assessed as necrotic cells at 0.2 uM by Annexin-V FITC/propidium iodide staining-based flow cytometry (reference value: 0.304 %). The series is classed as functional.
Series [5] concerns HCT-116. Nature of the series: Induction of apoptosis in human HCT116 cells assessed as viable cells at 0.2 uM by Annexin-V FITC/propidium iodide staining-based flow cytometry (reference value: 93.4 %). In kind it is functional. The settings on record: read-out: Activity.
The target in series [6] is Bromodomain testis-specific protein (Homo sapiens, UniProt Q58F21). The series can be described thus: Inhibition of human recombinant His-tagged BRDT BD1 domain expressed in Escherichia coli BL21(DE3)-R3-pRARE2 cells by AlphaScreen assay.
Series [7] deals with T1, Bromodomain-containing protein 4. The series can be described thus: Inhibition of human recombinant His-tagged BRD4 BD1 domain using H-SGRGK(Ac)GGK(Ac)GLGK-(Ac)GGAK(Ac)RHRK(Biotin)-OH as substrate preincubated with enzyme for 30 mins followed by substrate addition measured after 30 mins by AlphaScreen assay.
Series [8] addresses Bromodomain-containing protein 3 (Homo sapiens, UniProt Q15059). Nature of the series: Inhibition of human recombinant His-tagged BRD3 BD2 domain expressed in Escherichia coli BL21(DE3)-R3-pRARE2 cells by AlphaScreen assay.
In series [9] the target is Histone deacetylase 4 (Homo sapiens, UniProt P56524). The series can be described thus: Inhibition of HDAC4 (unknown origin) using biotinylated histone H3 KAc peptide (1 to 21 residues) as substrate by HTRF assay.
Chain of Histone deacetylase 4 (P56524 whole entry, the tested form may be a part): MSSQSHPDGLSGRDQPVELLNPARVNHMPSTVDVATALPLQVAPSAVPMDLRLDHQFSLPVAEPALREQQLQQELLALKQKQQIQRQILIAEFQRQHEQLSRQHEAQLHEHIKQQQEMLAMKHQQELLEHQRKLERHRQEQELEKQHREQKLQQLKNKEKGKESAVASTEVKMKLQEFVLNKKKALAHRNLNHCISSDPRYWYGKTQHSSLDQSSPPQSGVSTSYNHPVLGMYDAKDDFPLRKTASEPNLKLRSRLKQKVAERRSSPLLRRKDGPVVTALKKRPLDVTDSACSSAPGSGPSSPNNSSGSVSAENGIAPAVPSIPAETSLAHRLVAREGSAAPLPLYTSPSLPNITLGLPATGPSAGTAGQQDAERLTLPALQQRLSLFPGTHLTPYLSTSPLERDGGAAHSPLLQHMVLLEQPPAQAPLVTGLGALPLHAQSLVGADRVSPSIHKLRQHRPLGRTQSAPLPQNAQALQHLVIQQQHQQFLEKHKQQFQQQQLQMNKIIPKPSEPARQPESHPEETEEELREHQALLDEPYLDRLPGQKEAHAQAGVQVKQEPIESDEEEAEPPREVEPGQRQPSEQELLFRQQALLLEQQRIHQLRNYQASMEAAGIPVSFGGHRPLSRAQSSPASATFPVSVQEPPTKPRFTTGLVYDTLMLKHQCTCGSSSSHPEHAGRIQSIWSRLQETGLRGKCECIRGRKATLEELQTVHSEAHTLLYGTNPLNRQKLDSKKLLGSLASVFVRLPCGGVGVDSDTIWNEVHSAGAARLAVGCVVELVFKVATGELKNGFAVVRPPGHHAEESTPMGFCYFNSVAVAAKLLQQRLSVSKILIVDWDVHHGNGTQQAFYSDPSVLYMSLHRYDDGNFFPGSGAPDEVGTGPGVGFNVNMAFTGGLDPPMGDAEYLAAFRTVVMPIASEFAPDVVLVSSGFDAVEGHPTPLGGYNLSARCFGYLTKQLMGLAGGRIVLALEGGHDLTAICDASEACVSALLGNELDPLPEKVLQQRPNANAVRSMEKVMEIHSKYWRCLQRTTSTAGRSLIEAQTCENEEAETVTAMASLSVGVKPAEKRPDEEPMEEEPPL
The test system of series [10] is HCT-116. Nature of the series: Induction of apoptosis in human HCT116 cells assessed as late apoptotic cells at 0.5 uM by Annexin-V FITC/propidium iodide staining-based flow cytometry (reference value: 3.51 %). In kind it is functional.
The subject of series [11] is HCT-116. Nature of the series: Induction of apoptosis in human HCT116 cells assessed as apoptotic cells at 0.2 uM by Annexin-V FITC/propidium iodide staining-based flow cytometry (reference value: 6.3 +/- 0.4 %). The series is classed as functional.
The species entered for series [12] is Homo sapiens. The series can be described thus: Inhibition of BRD4/HDAC in human HCT116 cells assessed as increase in caspase 3 cleavage at 0.2 to 0.5 uM measured after 24 hrs by Western blot analysis. The series is classed as cell-based.
Series [13] deals with T1, Bromodomain-containing protein 4. Nature of the series: Inhibition of BRD4 in human HCT116 cells transfected with GFP-LC3 assessed as induction of autophagy by measuring increase in LC3 puncta at 0.5 uM measured after 24 hrs by confocal fluorescence microscopy. In kind it is cell-based. The gist of the method: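 HCT-116 cells transfected with GFP-LC3 plasmid, then incubated 24 h with 0.5 µM test agent; LC3 puncta (autophagosomes) imaged by confocal fluorescence microscopy.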

The target is the same in series [14]. Nature of the series: Inhibition of BRD4 in human HCT116 cells assessed as induction of autophagic flux by measuring accumulation of LC3-II at 0.5 uM after 24 hrs in presence of auto-phagolysosome inhibitor, bafilomycin-A1 by Western blot analysis. In kind it is cell-based. A digest of the protocol: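 HCT-116 cells received 0.5 μM compound with or without bafilomycin-A1 for 24 hours. LC3 and p62 protein were then analysed by western blot.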

The target is the same in series [15]. Nature of the series: Inhibition of BRD4 in human HCT116 cells transfected with ATG5 siRNA assessed as induction of autophagy by measuring LC3 cleavage at 0.5 uM by Western blot analysis. In kind it is cell-based. A digest of the protocol: (§1)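 HCT-116 cells first transfected with ATG5 siRNA or scramble siRNA; after silencing, exposed to 0.5 µM test agent or normal saline, then ATG5, AMPKα, p-AMPKα, p62 and LC3 protein assessed by western blot.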

For series [16] the target is unchanged. The series can be described thus: Inhibition of BRD4 in human HCT116 cells transfected with ATG5 siRNA assessed as induction of autophagy by measuring p62 degradation at 0.5 uM by Western blot analysis. In kind it is cell-based. A digest of the protocol: as §1
For series [17], the system named is Mus musculus. Nature of the series: In vivo inhibition of HDAC in BALB/cAnNCrl mouse xenografted with human HCT116 cells assessed as increase in acetylated histone H3 level in tumor tissue at 15 to 30 mg/kg, po administered on day 1 to day 19 measured on day 19 by immunohistochemical analysis. The series is classed as functional, organism-based. A digest of the protocol: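 HCT-116 xenograft mice were dosed orally at 15 or 30 mg/kg, or 30 mg/kg for reference agents, for 19 days, with vehicle or saline controls. Tumor sections were stained for Ki-67, c-Myc, Ac-H3, BRD4, LC3-II, LIFR and p-STAT3 by immunohistochemistry, and TUNEL staining was used as the apoptosis marker.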

Series [18] is described as follows: Half life in Sprague-Dawley rat at 30 mg/kg, iv administered as bolus dose measured up to 1440 mins by UPLC-QTOF/MS analysis. The series is classed as ADME, organism-based. The following applies: in vivo.
The species named for series [19] is Homo sapiens. The series can be described thus: Inhibition of BRD4/HDAC in human HCT116 cells assessed as increase in IL6 mRNA level at 0.5 uM after 24 hrs by RT-PCR analysis. The series is classed as cell-based. A digest of the protocol:
(§2)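 HCT-116 cells incubated 24 h with test agent (0.5 µM, 2.0 µM or 10 µM depending on compound); IL6, OSM, LIF and CTF1 mRNA levels then quantified.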

For series [20], the species on record is Homo sapiens. The series can be described thus: Inhibition of BRD4/HDAC in human HCT116 cells assessed as increase in LIF mRNA level at 0.5 uM after 24 hrs by RT-PCR analysis. In kind it is cell-based. The gist of the method: as §2
For series [21], the species on record is Homo sapiens. The series can be described thus: Inhibition of BRD4/HDAC in human HCT116 cells assessed as increase in CTF1 mRNA level at 0.5 uM after 24 hrs by RT-PCR analysis. The series is classed as cell-based. The gist of the method:
as §2

For series [22], the species on record is Homo sapiens. Nature of the series: Inhibition of BRD4/HDAC in human HCT116 cells assessed as inhibition of IL6-JAK-STAT3 signaling pathway by measuring decrease in JAK1 expression at 0.5 uM after 24 hrs by Western blot analysis. The series is classed as cell-based. A digest of the protocol: (§3)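 HCT-116 cells treated 24 h with 0.5 µM, 5.0 µM or 10 µM test agent depending on compound; OSMR, LIFR and downstream pathway proteins detected by western blot.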

The species entered for series [23] is Homo sapiens. The series can be described thus: Inhibition of BRD4/HDAC in human HCT116 cells assessed as inhibition of IL6-JAK-STAT3 signaling pathway by measuring decrease in STAT3 phosphorylation at 0.5 uM after 24 hrs by Western blot analysis. The series is classed as cell-based. The gist of the method: as §3
Series [24] deals with T1, Bromodomain-containing protein 4. Nature of the series: Inhibition of BRD4 in human HCT116 cells assessed as induction of autophagy by measuring LC3-I cleavage to LC3-II at 0.5 uM measured after 24 hrs by Western blot analysis. The series is classed as cell-based. A digest of the protocol: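 HCT-116 cells were treated for 24 hours with 0.5 μM, 2.0 μM or 10 μM agents. LC3 (LC3-I to LC3-II conversion) and p62 were then detected by western blot.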

Each structure is given as a SMILES string. The source made the active and inactive calls. The calls are words filed in the database; no cut-off is given here.

Chain of Bromodomain-containing protein 3 (Q15059 whole entry, the tested form may be a part): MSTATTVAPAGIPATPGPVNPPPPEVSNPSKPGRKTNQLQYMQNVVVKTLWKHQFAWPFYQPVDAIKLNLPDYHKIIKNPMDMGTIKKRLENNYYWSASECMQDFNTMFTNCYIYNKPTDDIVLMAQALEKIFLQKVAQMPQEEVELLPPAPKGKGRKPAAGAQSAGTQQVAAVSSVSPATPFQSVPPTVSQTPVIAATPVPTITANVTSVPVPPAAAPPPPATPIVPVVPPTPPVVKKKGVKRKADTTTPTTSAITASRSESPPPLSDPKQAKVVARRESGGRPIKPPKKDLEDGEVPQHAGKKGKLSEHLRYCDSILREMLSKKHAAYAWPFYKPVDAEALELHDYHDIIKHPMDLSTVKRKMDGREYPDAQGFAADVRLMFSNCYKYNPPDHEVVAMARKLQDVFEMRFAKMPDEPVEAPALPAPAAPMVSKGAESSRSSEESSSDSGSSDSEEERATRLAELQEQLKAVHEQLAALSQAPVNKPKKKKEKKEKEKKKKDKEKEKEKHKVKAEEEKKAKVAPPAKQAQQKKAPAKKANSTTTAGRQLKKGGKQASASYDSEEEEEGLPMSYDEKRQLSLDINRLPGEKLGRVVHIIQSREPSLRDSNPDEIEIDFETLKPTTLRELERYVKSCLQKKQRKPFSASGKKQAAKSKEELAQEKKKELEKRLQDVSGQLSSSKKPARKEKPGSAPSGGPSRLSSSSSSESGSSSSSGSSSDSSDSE

Take `Cc1cc(-c2nc3sc4c(c3c(=O)[nH]2)CCN(C)C4)cc(C)c1OCCCCCC(=O)NO`: the outcome in [1] was Active. Besides, the IC50 is 710 nM in [2]; 2110 nM in [3]; over 20000 nM in [6]; 1100 nM in [7]; over 20000 nM in [8]; over 10000 nM in series [9]. The Activity in [4] is given as 7.01%; in series [10] it was 35.8%; in series [11], 33.2%. In addition, the viability at 0.2 µM in series [5] stood at 61.7%. Further, the inhibition result in [12], in series [13], in series [17], in series [19], in series [20] and in series [21] was “Active” throughout. The inhibition entry in series [22], in [23] and in [24] was “Active” throughout. Further, the inhibition result in series [14], in series [15] and in series [16] was “inactive” each time. In series [18], this compound gave a half-life of 2.48 h.

Source of the values: ChEMBL document CHEMBL4342471, “Discovery of Thieno[2,3-d]pyrimidine-Based Hydroxamic Acid Derivatives as Bromodomain-Containing Protein 4/Histone Deacetylase Dual Inhibitors Induce Autophagic Cell Death in Colorectal Carcinoma Cells” (J Med Chem, 2020).
